Results on 39 compounds are retold here after ChEMBL document CHEMBL3769357, “Phosphoramidate protides of five flavones and their antiproliferative activity against HepG2 and L-O2 cell lines” (Eur J Med Chem, 2016).

Structures are written as SMILES.

As a reminder, the IC50 is the midpoint of a concentration-inhibition curve.

Experiment [1] in a line: Cytotoxicity against human LO2 cells after 48 hrs by MTT assay. The experiment is classed as cell-based. Conditions: L02, 48 h. In short, it runs like this: (§1)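 After 48 h, MTT (5 mg/mL in PBS) added, 4 h at 37 °C, DMSO added, absorbance read at 570 nm. IC50 is the 50% growth-inhibition concentration, mean of three independent experiments.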
The test system of experiment [2] is HepG2. In words: Antiproliferative activity against human HepG2 cells after 48 hrs by MTT assay. It counts as functional, cell-based. Conditions: HepG2, 48 h. The method in brief:
as §1

Experiment [3] relates to HepG2. Kind of experiment: Selectivity index, ratio of IC50 for human LO2 cells to human HepG2 cells.

`COC(=O)[C@@H](NP(=O)(Oc1ccccc1)Oc1cc(O)c2c(=O)cc(-c3ccc(O)cc3)oc2c1)C(C)C` (some centres not stated): the IC50 in experiment [1] worked out at 26 µM; in experiment [2] it was 27.3 µM. In experiment [3], the “Ratio IC50” value was 0.952.
The corresponding values for `COC(=O)CNP(=O)(Oc1ccccc1)Oc1cc(O)c2c(=O)c(-c3ccc(O)cc3)coc2c1` (configuration not stated) are 44.5 µM, over 100 µM and under 0.445.
With `O=c1cc(-c2ccc(O)c(O)c2)oc2cc(O)cc(O)c12` [LUTEOLIN], the 50% inhibitory concentration (IC50) was over 100 µM in experiment [1] and 34.7 µM in experiment [2]. In addition, in experiment [3], the “Ratio IC50” value is over 2.882.
As to `COC(=O)CNP(=O)(Oc1ccccc1)Oc1ccc2c(=O)c(-c3ccc(O)cc3)coc2c1` (configuration not stated), the half-inhibitory concentration (IC50) in experiment [1] is over 100 µM; in experiment [2] it was 48.8 µM. In addition, in experiment [3], the “Ratio IC50” value is given as 2.049.
Regarding `C#Cc1cccc(Nc2ncnc3cc(OCCOC)c(OCCOC)cc23)c1` [ERLOTINIB], the figures for the IC50 in experiment [1] and in experiment [2] were 18.5 µM and 5.8 µM, respectively. Moreover, the “Ratio IC50” value in experiment [3] came out at 3.19.
In the case of `COC(=O)[C@H](C)NP(=O)(Oc1ccccc1)Oc1cc(O)c2c(=O)cc(-c3ccc(O)cc3)oc2c1` (some centres not stated), the results for the IC50 in experiment [1] and in experiment [2] were 35.3 µM and 34.7 µM, respectively. In addition, the “Ratio IC50” value in experiment [3] worked out at 1.017.
`COC(=O)[C@@H](NP(=O)(Oc1ccccc1)Oc1cc(O)c2c(=O)cc(-c3ccccc3)oc2c1)C(C)C` (some centres not stated): the half-maximal inhibitory concentration (IC50) in experiment [1] was over 100 µM; in experiment [2], 21.1 µM. In addition, the “Ratio IC50” value in experiment [3] is listed as over 5.
`COC(=O)[C@H](Cc1ccccc1)NP(=O)(Oc1ccccc1)Oc1cc(OC(C)=O)c2c(=O)cc(-c3ccc(OC(C)=O)cc3)oc2c1` (some centres not stated): the 50% inhibitory concentration (IC50) in experiment [1] stood at 45.9 µM; in experiment [2], 38.5 µM. The “Ratio IC50” value in experiment [3] is 1.192.
Regarding `COC(=O)[C@H](CC(C)C)NP(=O)(Oc1ccccc1)Oc1cc(OC(C)=O)c2c(=O)cc(-c3ccc(OC(C)=O)c(OC(C)=O)c3)oc2c1` (some centres not stated), the half-inhibitory concentration (IC50) came to 38.2 µM in experiment [1] and 21 µM in experiment [2]. Besides, the “Ratio IC50” value in experiment [3] came to 1.819.
For the compound `COC(=O)[C@H](Cc1ccccc1)NP(=O)(Oc1ccccc1)Oc1cc(O)c2c(=O)cc(-c3ccc(O)c(O)c3)oc2c1` (some centres not stated), the half-inhibitory concentration (IC50) in experiment [1] was found to be 39.1 µM; in experiment [2], 15.7 µM. Besides, in experiment [3], the “Ratio IC50” value came to 2.49.
Regarding `COC(=O)CNP(=O)(Oc1ccccc1)Oc1ccc2c(=O)c(-c3ccc(OC(C)=O)cc3)coc2c1` (configuration not stated), the 50% inhibitory concentration (IC50) in experiment [1] and in experiment [2] was over 100 µM throughout.
`COC(=O)[C@@H](NP(=O)(Oc1ccccc1)Oc1cc(O)c2c(=O)cc(-c3ccc(O)c(O)c3)oc2c1)C(C)C` (some centres not stated): the half-inhibitory concentration (IC50) in experiment [1] was 8.2 µM; in experiment [2], 16.6 µM. Besides, the “Ratio IC50” value in experiment [3] is 0.494.
`COC(=O)[C@H](CC(C)C)NP(=O)(Oc1ccccc1)Oc1ccc2c(=O)c(-c3ccc(OC(C)=O)cc3)coc2c1` (some centres not stated): the IC50 in experiment [1] was 44.8 µM; in experiment [2] it was 60 µM. The “Ratio IC50” value in experiment [3] was 0.747.
As to `COC(=O)[C@H](C)NP(=O)(Oc1ccccc1)Oc1ccc2c(=O)c(-c3ccc(O)cc3)coc2c1` (some centres not stated), the half-maximal inhibitory concentration (IC50) came out at 20.5 µM in experiment [1] and 28.8 µM in experiment [2]. The “Ratio IC50” value in experiment [3] came to 0.712.
Take `COC(=O)[C@H](CC(C)C)NP(=O)(Oc1ccccc1)Oc1cc(OC(C)=O)c2c(=O)c(-c3ccc(OC(C)=O)cc3)coc2c1` (some centres not stated): the 50% inhibitory concentration (IC50) in experiment [1] was 60.1 µM; in experiment [2] it was 54 µM. Further, the “Ratio IC50” value in experiment [3] was 1.113.
In the case of `COC(=O)[C@H](CC(C)C)NP(=O)(Oc1ccccc1)Oc1cc(O)c2c(=O)c(-c3ccc(O)cc3)coc2c1` (some centres not stated), the half-inhibitory concentration (IC50) in experiment [1] is 48.2 µM; in experiment [2] it was 72.3 µM. Further, the “Ratio IC50” value in experiment [3] came out at 0.667.
Take `COC(=O)CNP(=O)(Oc1ccccc1)Oc1cc(OC(C)=O)c2c(=O)c(-c3ccc(OC(C)=O)cc3)coc2c1` (configuration not stated): the figures for the concentration for half-maximal inhibition (IC50) in experiment [1] and in experiment [2] were 55.2 µM and 39.7 µM, respectively. Also, the “Ratio IC50” value in experiment [3] worked out at 1.39.
Consider `COC(=O)[C@H](CC(C)C)NP(=O)(Oc1ccccc1)Oc1cc(O)c2c(=O)cc(-c3ccccc3)oc2c1` (some centres not stated), for which the IC50 in experiment [1] and in experiment [2] was over 100 µM throughout.
With `COC(=O)[C@H](Cc1ccccc1)NP(=O)(Oc1ccccc1)Oc1ccc2c(=O)c(-c3ccc(O)cc3)coc2c1` (some centres not stated), the half-maximal inhibitory concentration (IC50) in experiment [1] was found to be 39.3 µM; in experiment [2], 52.1 µM. Further, the “Ratio IC50” value in experiment [3] is on record as 0.754.
For `COC(=O)[C@H](Cc1ccccc1)NP(=O)(Oc1ccccc1)Oc1cc(O)c2c(=O)cc(-c3ccccc3)oc2c1` (some centres not stated), the IC50 in experiment [1] and in experiment [2] was over 100 µM in each case.
Consider `COC(=O)CNP(=O)(Oc1ccccc1)Oc1cc(OC(C)=O)c2c(=O)cc(-c3ccc(OC(C)=O)cc3)oc2c1` (configuration not stated), for which the half-maximal inhibitory concentration (IC50) in experiment [1] was over 100 µM; in experiment [2], 47.8 µM. The “Ratio IC50” value in experiment [3] is on record as over 2.092.
On to `COC(=O)[C@H](C)NP(=O)(Oc1ccccc1)Oc1cc(O)c2c(=O)c(-c3ccc(O)cc3)coc2c1` (some centres not stated), for which the figures for the IC50 in experiment [1] and in experiment [2] were 15.7 µM and 57.2 µM, respectively. Moreover, the “Ratio IC50” value in experiment [3] amounted to 0.274.
As for `COC(=O)[C@H](Cc1ccccc1)NP(=O)(Oc1ccccc1)Oc1ccc2c(=O)c(-c3ccc(OC(C)=O)cc3)coc2c1` (some centres not stated), the concentration for half-maximal inhibition (IC50) in experiment [1] is over 100 µM; in experiment [2], 60.2 µM. Moreover, the “Ratio IC50” value in experiment [3] is over 1.66.
Take `COC(=O)CNP(=O)(Oc1ccccc1)Oc1cc(O)c2c(=O)cc(-c3ccc(O)cc3)oc2c1` (configuration not stated): the concentration for half-maximal inhibition (IC50) in experiment [1] came out at 71.5 µM; in experiment [2], 59.7 µM. The “Ratio IC50” value in experiment [3] is recorded as 1.198.
For the compound `COC(=O)[C@@H](NP(=O)(Oc1ccccc1)Oc1cc(OC(C)=O)c2c(=O)cc(-c3ccc(OC(C)=O)cc3)oc2c1)C(C)C` (some centres not stated), the IC50 is 29.4 µM in experiment [1] and 18.4 µM in experiment [2]. Further, in experiment [3], the “Ratio IC50” value is on record as 1.59.
With `COC(=O)CNP(=O)(Oc1ccccc1)Oc1cc(O)c2c(=O)cc(-c3ccc(O)c(O)c3)oc2c1` (configuration not stated), the IC50 in experiment [1] and in experiment [2] was 47.7 µM in each case. Also, the “Ratio IC50” value in experiment [3] is 1.
In the case of `COC(=O)[C@H](C)NP(=O)(Oc1ccccc1)Oc1cc(OC(C)=O)c2c(=O)cc(-c3ccc(OC(C)=O)c(OC(C)=O)c3)oc2c1` (some centres not stated), the IC50 in experiment [1] was 51.2 µM; in experiment [2], 27.3 µM. Further, the “Ratio IC50” value in experiment [3] came to 1.875.
Turning to `COC(=O)CNP(=O)(Oc1ccccc1)Oc1cc(O)c2c(=O)cc(-c3ccccc3)oc2c1` (configuration not stated), the half-maximal inhibitory concentration (IC50) was 96.5 µM in experiment [1] and 42.6 µM in experiment [2]. Also, the “Ratio IC50” value in experiment [3] is 2.265.
For `O=c1cc(-c2ccccc2)oc2cc(O)cc(O)c12` [CHRYSIN], the concentration for half-maximal inhibition (IC50) in experiment [1] and in experiment [2] was over 100 µM throughout.
With `COC(=O)[C@H](C)NP(=O)(Oc1ccccc1)Oc1cc(O)c2c(=O)cc(-c3ccccc3)oc2c1` (some centres not stated), the half-inhibitory concentration (IC50) in experiment [1] came to 62.3 µM; in experiment [2], 35.3 µM. The “Ratio IC50” value in experiment [3] is reported as 1.765.
The corresponding values for `COC(=O)[C@H](CC(C)C)NP(=O)(Oc1ccccc1)Oc1cc(O)c2c(=O)cc(-c3ccc(O)cc3)oc2c1` (some centres not stated) are 52.8 µM, 37.2 µM and 1.419.
As to `COC(=O)[C@H](CC(C)C)NP(=O)(Oc1ccccc1)Oc1cc(O)c2c(=O)cc(-c3ccc(O)c(O)c3)oc2c1` (some centres not stated), the concentration for half-maximal inhibition (IC50) came out at 34 µM in experiment [1] and 22.4 µM in experiment [2]. Further, in experiment [3], the “Ratio IC50” value is given as 1.581.
The like results for `COC(=O)[C@H](Cc1ccccc1)NP(=O)(Oc1ccccc1)Oc1cc(O)c2c(=O)cc(-c3ccc(O)cc3)oc2c1` (some centres not stated) were, in that order, over 100 µM, 36.6 µM and over 2.732.
Regarding `COC(=O)[C@H](Cc1ccccc1)NP(=O)(Oc1ccccc1)Oc1cc(O)c2c(=O)c(-c3ccc(O)cc3)coc2c1` (some centres not stated), the IC50 in experiment [1] and in experiment [2] was over 100 µM throughout.
For `COC(=O)[C@H](CC(C)C)NP(=O)(Oc1ccccc1)Oc1ccc2c(=O)c(-c3ccc(O)cc3)coc2c1` (some centres not stated), the 50% inhibitory concentration (IC50) in experiment [1] was 47.7 µM; in experiment [2], 66 µM. Besides, the “Ratio IC50” value in experiment [3] was 0.723.
The like results for `COC(=O)[C@H](Cc1ccccc1)NP(=O)(Oc1ccccc1)Oc1cc(OC(C)=O)c2c(=O)c(-c3ccc(OC(C)=O)cc3)coc2c1` (some centres not stated) were, in that order, over 100 µM, 63.2 µM and 1.582.
With `COC(=O)[C@H](Cc1ccccc1)NP(=O)(Oc1ccccc1)Oc1cc(OC(C)=O)c2c(=O)cc(-c3ccc(OC(C)=O)c(OC(C)=O)c3)oc2c1` (some centres not stated), the IC50 in experiment [1] amounted to 30.3 µM; in experiment [2], 27.1 µM. In addition, the “Ratio IC50” value in experiment [3] is 1.118.
In the case of `COC(=O)[C@H](CC(C)C)NP(=O)(Oc1ccccc1)Oc1cc(OC(C)=O)c2c(=O)cc(-c3ccc(OC(C)=O)cc3)oc2c1` (some centres not stated), the half-maximal inhibitory concentration (IC50) in experiment [1] is 59.8 µM; in experiment [2], 22.1 µM. Also, the “Ratio IC50” value in experiment [3] is on record as 2.706.
The corresponding values for `COC(=O)CNP(=O)(Oc1ccccc1)Oc1cc(OC(C)=O)c2c(=O)cc(-c3ccc(OC(C)=O)c(OC(C)=O)c3)oc2c1` (configuration not stated) are 57.1 µM, 26.4 µM and 2.163.
